Measurements reported in ChEMBL document CHEMBL1811752, “Synthesis and pharmacological characterization of bicyclic triple reuptake inhibitor 3-aryl octahydrocyclopenta[c]pyrrole analogues” (J Med Chem, 2011).

Key:
[1] = biological target: T1, CYP1A (Homo sapiens, UniProt P04798+P05177); experiment: Inhibition of CYP1A in human liver microsomes by LC-MS/MS analysis; format: ADME, Microsome
T1 sequence (P04798 whole entry): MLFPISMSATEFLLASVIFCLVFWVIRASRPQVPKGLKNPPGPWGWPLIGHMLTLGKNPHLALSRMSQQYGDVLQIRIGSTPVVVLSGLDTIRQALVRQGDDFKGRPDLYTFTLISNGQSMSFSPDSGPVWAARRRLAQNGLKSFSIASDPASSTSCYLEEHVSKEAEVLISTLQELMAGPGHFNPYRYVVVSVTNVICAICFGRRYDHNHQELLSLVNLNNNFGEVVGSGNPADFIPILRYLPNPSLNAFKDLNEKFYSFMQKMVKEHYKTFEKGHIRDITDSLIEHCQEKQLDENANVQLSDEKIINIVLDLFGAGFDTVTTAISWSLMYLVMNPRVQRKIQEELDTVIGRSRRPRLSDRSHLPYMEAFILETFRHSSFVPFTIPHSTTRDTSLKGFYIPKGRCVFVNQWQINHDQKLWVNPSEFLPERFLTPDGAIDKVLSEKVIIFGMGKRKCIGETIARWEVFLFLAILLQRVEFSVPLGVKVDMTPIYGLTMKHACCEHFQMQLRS
T1 sequence (P05177 whole entry): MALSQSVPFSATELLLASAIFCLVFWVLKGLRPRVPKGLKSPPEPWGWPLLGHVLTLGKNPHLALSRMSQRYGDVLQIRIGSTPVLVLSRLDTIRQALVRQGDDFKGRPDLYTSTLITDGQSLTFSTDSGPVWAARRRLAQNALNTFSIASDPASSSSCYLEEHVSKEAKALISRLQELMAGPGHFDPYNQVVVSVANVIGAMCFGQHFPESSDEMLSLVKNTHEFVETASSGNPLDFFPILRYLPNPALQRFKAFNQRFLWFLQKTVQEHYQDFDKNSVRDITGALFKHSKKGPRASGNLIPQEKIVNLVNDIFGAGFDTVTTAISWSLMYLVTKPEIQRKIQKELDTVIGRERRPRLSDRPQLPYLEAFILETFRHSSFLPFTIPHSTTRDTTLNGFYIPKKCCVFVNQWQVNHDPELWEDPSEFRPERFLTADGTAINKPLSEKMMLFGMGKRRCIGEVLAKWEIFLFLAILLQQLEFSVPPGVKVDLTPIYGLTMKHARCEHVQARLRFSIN
Summary of the method: (§1)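 Human liver microsomes incubated with isoform-specific substrates and compound, typically 0.1–25 μM. Metabolite formation read by LC-MS/MS, […]. IC50 calculated from the decrease in metabolite formation relative to vehicle control.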

[2] = Half life in mouse liver microsomes at 3 uM by LC-MS/MS analysis; format: ADME, Microsome
Summary of the method: (§2)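 Human or mouse liver microsomes (0.5 mg/mL) incubated with 3 μM compound at 37 °C. Reaction started with NADPH and stopped with methanol containing internal standard. Loss of compound followed over 45 min by LC-MS/MS. Peak area ratio to internal standard plotted against time and the slope of the line taken.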

[3] = test system: Brain; experiment: Drug level in mouse brain assessed as (3aS,6aR)-3a-(3,4-dichlorophenyl)octahydrocyclopenta[c]pyrrole level at 30 mg/kg, po; format: ADME, organism-based; parameters: dose 30 mg/kg, route oral; conditions: in vivo
Summary of the method: (§3)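 Male mice dosed orally at 3, 10 or 30 mg/kg in 5% transcutol/saline, 60 min before the tail suspension test. Terminal whole brain (ng/g) and plasma (ng/mL) samples taken from the test animals. Brain/plasma ratio derived from these levels.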

[4] = test system: Brain; experiment: Drug level in mouse brain assessed as (3aS,6aR)-3a-(3,4-dichlorophenyl)octahydrocyclopenta[c]pyrrole level at 10 mg/kg, po; format: ADME, organism-based; parameters: dose 10 mg/kg, route oral; conditions: in vivo; summary of the method: as §3
[5] = test system: Mus musculus; experiment: Antidepressant activity in mouse assessed as reduction of immobility time at 30 mg/kg, po after 60 mins by tail suspension test relative to control; format: functional; parameters: scale not given: the % may be the effect or the level left
Summary of the method: (§4)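 Mouse tail suspension test, male mice (10–12 per group, blind). Single oral dose in 5% transcutol in saline, 60 min pretreatment. Immobility recorded automatically for 5 min. Compared with vehicle group. Desipramine 100 mg/kg PO used as reference. One-way ANOVA with Dunnett's post test, p < 0.05.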

[6] = biological target: Cytochrome P450 3A4 (Homo sapiens, UniProt P08684); experiment: Inhibition of CYP3A4 in human liver microsomes by LC-MS/MS analysis; format: ADME, Microsome; summary of the method: as §1
Cytochrome P450 3A4, sequence (P08684 whole entry): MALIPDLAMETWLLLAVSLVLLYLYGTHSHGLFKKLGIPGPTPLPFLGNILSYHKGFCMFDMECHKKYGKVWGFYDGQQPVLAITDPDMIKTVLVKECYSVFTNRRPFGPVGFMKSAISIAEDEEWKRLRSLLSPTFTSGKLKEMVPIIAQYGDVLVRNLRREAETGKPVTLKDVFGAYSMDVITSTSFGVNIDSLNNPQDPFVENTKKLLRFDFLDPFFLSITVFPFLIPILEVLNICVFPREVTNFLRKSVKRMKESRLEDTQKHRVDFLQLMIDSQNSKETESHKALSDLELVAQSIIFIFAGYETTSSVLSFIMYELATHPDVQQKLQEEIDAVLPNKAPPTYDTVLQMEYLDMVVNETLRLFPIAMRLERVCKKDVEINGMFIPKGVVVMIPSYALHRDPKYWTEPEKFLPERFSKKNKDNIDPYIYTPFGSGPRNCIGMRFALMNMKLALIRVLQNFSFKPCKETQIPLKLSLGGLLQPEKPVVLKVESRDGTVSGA

[7] = biological target: Sodium-dependent serotonin transporter (Homo sapiens, UniProt P31645); experiment: Inhibition of serotonin reuptake at SERT expressed in HEK293 cells; format: cell-based
Sodium-dependent serotonin transporter, sequence (P31645 whole entry): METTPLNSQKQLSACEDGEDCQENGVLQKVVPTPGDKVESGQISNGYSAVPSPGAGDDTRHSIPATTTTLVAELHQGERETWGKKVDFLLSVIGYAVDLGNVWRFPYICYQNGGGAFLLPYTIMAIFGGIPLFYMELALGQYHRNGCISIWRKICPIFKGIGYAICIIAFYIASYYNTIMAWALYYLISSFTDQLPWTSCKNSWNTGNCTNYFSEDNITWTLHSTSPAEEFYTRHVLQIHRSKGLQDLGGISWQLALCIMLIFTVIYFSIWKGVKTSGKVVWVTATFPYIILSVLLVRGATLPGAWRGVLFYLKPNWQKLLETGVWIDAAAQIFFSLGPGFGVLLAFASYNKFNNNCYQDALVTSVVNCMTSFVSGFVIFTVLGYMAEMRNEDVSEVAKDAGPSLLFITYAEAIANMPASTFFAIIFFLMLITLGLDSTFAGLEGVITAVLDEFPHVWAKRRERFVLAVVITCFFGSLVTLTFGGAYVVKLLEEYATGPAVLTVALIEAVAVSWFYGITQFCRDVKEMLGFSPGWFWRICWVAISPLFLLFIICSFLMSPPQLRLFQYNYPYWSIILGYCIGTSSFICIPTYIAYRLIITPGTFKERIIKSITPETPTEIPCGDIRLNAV

[8] = test system: Plasma; experiment: Plasma concentration in mouse assessed as (3aS,6aR)-3a-(3,4-dichlorophenyl)octahydrocyclopenta[c]pyrrole level at 30 mg/kg, po; format: ADME, organism-based; parameters: dose 30 mg/kg, route oral; conditions: in vivo; summary of the method: as §3
[9] = biological target: Cytochrome P450 2C19 (Homo sapiens, UniProt P33261); experiment: Inhibition of CYP2C19 in human liver microsomes by LC-MS/MS analysis; format: ADME, Microsome; summary of the method: as §1
Cytochrome P450 2C19, sequence (P33261 whole entry): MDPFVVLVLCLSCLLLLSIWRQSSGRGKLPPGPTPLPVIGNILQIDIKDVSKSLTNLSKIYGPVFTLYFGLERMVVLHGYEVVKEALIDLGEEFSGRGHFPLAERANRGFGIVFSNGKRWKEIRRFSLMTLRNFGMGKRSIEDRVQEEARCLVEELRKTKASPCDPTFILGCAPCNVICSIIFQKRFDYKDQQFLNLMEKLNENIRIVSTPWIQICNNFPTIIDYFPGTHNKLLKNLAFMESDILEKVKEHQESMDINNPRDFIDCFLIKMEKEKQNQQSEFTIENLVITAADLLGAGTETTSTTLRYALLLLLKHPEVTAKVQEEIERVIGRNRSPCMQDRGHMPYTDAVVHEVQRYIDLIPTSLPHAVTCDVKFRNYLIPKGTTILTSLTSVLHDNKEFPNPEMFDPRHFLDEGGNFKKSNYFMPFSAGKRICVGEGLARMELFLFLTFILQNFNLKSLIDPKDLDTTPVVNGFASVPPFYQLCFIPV

[10] = test system: Plasma; experiment: Plasma concentration in mouse at 10 mg/kg, po; format: ADME, organism-based; parameters: dose 10 mg/kg, route oral; conditions: in vivo; summary of the method: as §3
[11] = test system: Mus musculus; experiment: Antidepressant activity in mouse assessed as reduction of immobility time at 10 mg/kg, po after 60 mins by tail suspension test relative to control; format: functional; parameters: scale not given: the % may be the effect or the level left; summary of the method: as §4
[12] = Ratio of drug level in brain to plasma in po dosed mouse; format: ADME, organism-based; conditions: brain and plasma, read-out: BPR; summary of the method: as §3
[13] = test system: Plasma; experiment: Plasma concentration in mouse at 30 mg/kg, po; format: ADME, organism-based; parameters: dose 30 mg/kg, route oral; conditions: in vivo; summary of the method: as §3
[14] = Half life in human liver microsomes at 3 uM by LC-MS/MS analysis; format: ADME, Microsome; summary of the method: as §2
[15] = test system: Mus musculus; experiment: Antidepressant activity in po dosed mouse assessed as reduction of immobility time after 60 mins by tail suspension test; format: functional, organism-based; summary of the method: as §4
[16] = biological target: Cytochrome P450 2C9 (Homo sapiens, UniProt P11712); experiment: Inhibition of CYP2C9 in human liver microsomes by LC-MS/MS analysis; format: ADME, Microsome; summary of the method: as §1
Cytochrome P450 2C9, sequence (P11712 whole entry): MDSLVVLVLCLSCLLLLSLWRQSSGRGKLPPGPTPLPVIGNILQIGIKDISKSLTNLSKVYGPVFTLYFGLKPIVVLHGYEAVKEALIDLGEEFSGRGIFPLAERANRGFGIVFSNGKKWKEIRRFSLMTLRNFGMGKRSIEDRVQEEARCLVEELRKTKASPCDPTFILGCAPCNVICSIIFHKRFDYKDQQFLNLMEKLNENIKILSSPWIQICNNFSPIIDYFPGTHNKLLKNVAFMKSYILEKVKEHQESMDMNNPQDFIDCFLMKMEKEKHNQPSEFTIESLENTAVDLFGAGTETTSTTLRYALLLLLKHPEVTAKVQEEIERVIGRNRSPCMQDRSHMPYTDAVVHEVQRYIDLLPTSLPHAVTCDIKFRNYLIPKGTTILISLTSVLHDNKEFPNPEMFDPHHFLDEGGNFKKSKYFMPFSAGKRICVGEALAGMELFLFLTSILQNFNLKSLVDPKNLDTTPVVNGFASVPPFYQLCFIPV

[17] = test system: Plasma; experiment: Plasma concentration in mouse assessed as (3aS,6aR)-3a-(3,4-dichlorophenyl)octahydrocyclopenta[c]pyrrole level at 10 mg/kg, po; format: ADME, organism-based; parameters: dose 10 mg/kg, route oral; conditions: in vivo; summary of the method: as §3
[18] = test system: Brain; experiment: Drug level in mouse brain at 30 mg/kg, po; format: ADME, organism-based; parameters: dose 30 mg/kg, route oral; conditions: in vivo; summary of the method: as §3
[19] = biological target: Sodium-dependent dopamine transporter (Homo sapiens, UniProt Q01959); experiment: Inhibition of dopamine reuptake at DAT expressed in CHO-K1 cells; format: cell-based
Sodium-dependent dopamine transporter, sequence (Q01959 whole entry): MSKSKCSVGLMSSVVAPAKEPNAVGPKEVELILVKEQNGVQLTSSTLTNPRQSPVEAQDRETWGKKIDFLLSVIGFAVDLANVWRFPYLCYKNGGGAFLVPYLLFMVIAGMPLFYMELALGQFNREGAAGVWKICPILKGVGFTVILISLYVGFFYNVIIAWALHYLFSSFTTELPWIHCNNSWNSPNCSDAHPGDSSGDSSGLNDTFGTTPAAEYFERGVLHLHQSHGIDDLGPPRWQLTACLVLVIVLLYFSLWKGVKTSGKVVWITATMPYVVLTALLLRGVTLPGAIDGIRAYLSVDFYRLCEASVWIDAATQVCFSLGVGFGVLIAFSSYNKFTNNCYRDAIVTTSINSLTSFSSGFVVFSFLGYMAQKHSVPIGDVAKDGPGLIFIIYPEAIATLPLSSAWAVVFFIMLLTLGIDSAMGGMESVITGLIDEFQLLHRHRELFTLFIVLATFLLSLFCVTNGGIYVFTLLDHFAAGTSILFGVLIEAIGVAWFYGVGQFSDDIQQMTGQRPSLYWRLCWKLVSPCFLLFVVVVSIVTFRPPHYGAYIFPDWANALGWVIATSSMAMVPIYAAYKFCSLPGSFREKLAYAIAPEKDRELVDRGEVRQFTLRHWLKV

[20] = test system: Plasma; experiment: Plasma concentration in mouse at 3 mg/kg, po; format: ADME, organism-based; parameters: dose 3 mg/kg, route oral; conditions: in vivo; summary of the method: as §3
[21] = biological target: Sodium-dependent noradrenaline transporter (Homo sapiens, UniProt P23975); experiment: Inhibition of norepinephrine reuptake at NET expressed in MDCK cells; format: cell-based
Sodium-dependent noradrenaline transporter, sequence (P23975 whole entry): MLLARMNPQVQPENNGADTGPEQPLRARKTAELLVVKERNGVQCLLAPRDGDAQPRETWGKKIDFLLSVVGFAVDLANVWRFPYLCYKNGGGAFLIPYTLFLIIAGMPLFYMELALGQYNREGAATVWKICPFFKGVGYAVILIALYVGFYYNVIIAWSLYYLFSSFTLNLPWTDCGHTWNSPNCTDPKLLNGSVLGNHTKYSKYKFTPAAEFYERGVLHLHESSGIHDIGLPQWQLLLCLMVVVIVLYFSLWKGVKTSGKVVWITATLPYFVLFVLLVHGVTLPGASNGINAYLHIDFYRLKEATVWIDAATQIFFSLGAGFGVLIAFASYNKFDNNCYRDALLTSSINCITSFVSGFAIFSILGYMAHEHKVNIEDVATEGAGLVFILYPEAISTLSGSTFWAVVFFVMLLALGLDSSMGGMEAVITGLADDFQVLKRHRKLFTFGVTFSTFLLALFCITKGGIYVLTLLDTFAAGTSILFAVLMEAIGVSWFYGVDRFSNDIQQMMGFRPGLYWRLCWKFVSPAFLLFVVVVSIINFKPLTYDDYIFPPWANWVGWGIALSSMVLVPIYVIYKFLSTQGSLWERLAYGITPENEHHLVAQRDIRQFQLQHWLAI

[22] = test system: Brain; experiment: Drug level in mouse brain at 10 mg/kg, po; format: ADME, organism-based; parameters: dose 10 mg/kg, route oral; conditions: in vivo; summary of the method: as §3
[23] = biological target: Cytochrome P450 2D6 (Homo sapiens, UniProt P10635); experiment: Inhibition of CYP2D6 in human liver microsomes by LC-MS/MS analysis; format: ADME, Microsome; summary of the method: as §1
Cytochrome P450 2D6, sequence (P10635 whole entry): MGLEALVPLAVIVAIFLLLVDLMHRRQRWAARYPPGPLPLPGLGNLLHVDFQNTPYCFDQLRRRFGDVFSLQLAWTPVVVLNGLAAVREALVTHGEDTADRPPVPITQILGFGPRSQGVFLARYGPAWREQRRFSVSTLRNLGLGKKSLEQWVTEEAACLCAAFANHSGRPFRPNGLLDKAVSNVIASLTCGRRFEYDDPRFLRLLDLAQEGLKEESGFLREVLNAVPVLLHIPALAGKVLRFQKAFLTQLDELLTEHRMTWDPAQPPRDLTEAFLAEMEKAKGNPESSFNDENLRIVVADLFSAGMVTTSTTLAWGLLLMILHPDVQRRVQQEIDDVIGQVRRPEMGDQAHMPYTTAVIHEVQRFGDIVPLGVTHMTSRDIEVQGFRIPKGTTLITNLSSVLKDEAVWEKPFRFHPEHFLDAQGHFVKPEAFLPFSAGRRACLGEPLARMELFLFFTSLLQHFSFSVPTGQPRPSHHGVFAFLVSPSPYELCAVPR

[24] = test system: Brain; experiment: Drug level in mouse brain assessed as (3aS,6aR)-3a-(3,4-dichlorophenyl)octahydrocyclopenta[c]pyrrole level at 3 mg/kg, po; format: ADME, organism-based; parameters: dose 3 mg/kg, route oral; conditions: in vivo; summary of the method: as §3
[25] = test system: Mus musculus; experiment: Antidepressant activity in mouse assessed as reduction of immobility time at 100 mg/kg, po after 60 mins by tail suspension test relative to control; format: functional; parameters: scale not given: the % may be the effect or the level left; summary of the method: as §4
[26] = test system: Plasma; experiment: Plasma concentration in mouse assessed as (3aS,6aR)-3a-(3,4-dichlorophenyl)octahydrocyclopenta[c]pyrrole level at 3 mg/kg, po; format: ADME, organism-based; parameters: dose 3 mg/kg, route oral; conditions: in vivo; summary of the method: as §3
[27] = test system: Brain; experiment: Drug level in mouse brain at 3 mg/kg, po; format: ADME, organism-based; parameters: dose 3 mg/kg, route oral; conditions: in vivo; summary of the method: as §3
[28] = test system: Plasma; experiment: Plasma concentration in mouse assessed as (3aR,6aS)-3a-(3,4-dichlorophenyl)octahydrocyclopenta[c]pyrrole level at 10 mg/kg, po; format: ADME, organism-based; parameters: dose 10 mg/kg, route oral; conditions: in vivo; summary of the method: as §3
[29] = test system: Brain; experiment: Drug level in mouse brain assessed as (3aR,6aS)-3a-(3,4-dichlorophenyl)octahydrocyclopenta[c]pyrrole level at 30 mg/kg, po; format: ADME, organism-based; parameters: dose 30 mg/kg, route oral; conditions: in vivo; summary of the method: as §3
[30] = test system: Brain; experiment: Drug level in mouse brain assessed as (3aR,6aS)-3a-(3,4-dichlorophenyl)octahydrocyclopenta[c]pyrrole level at 3 mg/kg, po; format: ADME, organism-based; parameters: dose 3 mg/kg, route oral; conditions: in vivo; summary of the method: as §3
[31] = test system: Mus musculus; experiment: Toxicity in mouse assessed as increase of spontaneous locomotor activity at 30 mg/kg, po measured for 5 mins; format: organism-based; parameters: dose 30 mg/kg, route oral; conditions: in vivo
[32] = test system: Plasma; experiment: Plasma concentration in mouse assessed as (3aR,6aS)-3a-(3,4-dichlorophenyl)octahydrocyclopenta[c]pyrrole level at 3 mg/kg, po; format: ADME, organism-based; parameters: dose 3 mg/kg, route oral; conditions: in vivo; summary of the method: as §3
[33] = test system: Brain; experiment: Drug level in mouse brain assessed as (3aR,6aS)-3a-(3,4-dichlorophenyl)octahydrocyclopenta[c]pyrrole level at 10 mg/kg, po; format: ADME, organism-based; parameters: dose 10 mg/kg, route oral; conditions: in vivo; summary of the method: as §3
[34] = test system: Plasma; experiment: Plasma concentration in mouse assessed as (3aR,6aS)-3a-(3,4-dichlorophenyl)octahydrocyclopenta[c]pyrrole level at 30 mg/kg, po; format: ADME, organism-based; parameters: dose 30 mg/kg, route oral; conditions: in vivo; summary of the method: as §3
[35] = biological target: Voltage-gated inwardly rectifying potassium channel KCNH2 (Homo sapiens, UniProt Q12809); experiment: Inhibition of human ERG expressed in CHO cells by high throughput single cell planar patch clamp method; format: cell-based
Voltage-gated inwardly rectifying potassium channel KCNH2, sequence (Q12809 whole entry): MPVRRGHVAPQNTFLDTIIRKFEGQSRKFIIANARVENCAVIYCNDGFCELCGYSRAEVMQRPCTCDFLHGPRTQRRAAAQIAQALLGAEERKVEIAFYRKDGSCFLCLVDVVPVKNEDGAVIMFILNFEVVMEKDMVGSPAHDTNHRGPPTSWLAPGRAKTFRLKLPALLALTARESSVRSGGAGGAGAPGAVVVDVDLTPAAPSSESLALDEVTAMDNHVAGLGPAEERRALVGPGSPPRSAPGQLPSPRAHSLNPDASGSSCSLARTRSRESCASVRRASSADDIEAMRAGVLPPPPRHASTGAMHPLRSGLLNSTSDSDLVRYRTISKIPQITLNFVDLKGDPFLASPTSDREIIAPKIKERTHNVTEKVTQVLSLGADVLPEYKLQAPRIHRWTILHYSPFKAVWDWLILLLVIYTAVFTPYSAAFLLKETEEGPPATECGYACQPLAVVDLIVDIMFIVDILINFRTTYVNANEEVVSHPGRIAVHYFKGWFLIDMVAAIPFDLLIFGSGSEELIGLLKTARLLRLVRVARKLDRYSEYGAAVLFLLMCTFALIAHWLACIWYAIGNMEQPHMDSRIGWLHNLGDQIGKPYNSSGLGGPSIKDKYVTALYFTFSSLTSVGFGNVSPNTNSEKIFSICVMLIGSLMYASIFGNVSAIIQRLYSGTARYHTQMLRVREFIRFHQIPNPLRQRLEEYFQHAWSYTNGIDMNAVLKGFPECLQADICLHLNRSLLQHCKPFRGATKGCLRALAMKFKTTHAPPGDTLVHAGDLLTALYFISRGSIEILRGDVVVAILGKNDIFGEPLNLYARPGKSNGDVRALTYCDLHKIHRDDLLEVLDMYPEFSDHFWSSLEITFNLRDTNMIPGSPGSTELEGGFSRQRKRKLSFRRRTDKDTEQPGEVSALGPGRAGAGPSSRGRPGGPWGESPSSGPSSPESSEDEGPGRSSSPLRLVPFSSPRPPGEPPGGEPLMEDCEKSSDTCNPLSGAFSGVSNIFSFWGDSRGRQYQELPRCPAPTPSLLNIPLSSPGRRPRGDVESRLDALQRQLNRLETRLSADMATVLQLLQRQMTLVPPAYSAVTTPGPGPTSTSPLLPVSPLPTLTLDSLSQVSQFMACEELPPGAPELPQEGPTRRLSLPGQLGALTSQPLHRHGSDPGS

`CN1C[C@H]2CCC[C@@]2(c2ccc(Cl)c(Cl)c2)C1` showed an IC50 [1] of over 25 µM, a half-life at 3 µM [2] of 27 min and a Drug uptake [3] of 11433 ng/g. It also gave a Drug uptake [4] of 4762 ng/g, an Activity [5] of 31% and an IC50 [6] of over 25 µM. For the same compound, the IC50 [7] was 3.63 nM, the Cp [8] was 537 ng/mL and the IC50 [9] was 7.22 µM. The Cp [10] was 7 ng/mL, the Activity [11] was 25% and the Kp [12] was 2. For the same compound, the Cp [13] was 30 ng/mL, the half-life at 3 µM [14] was 37 min and the Activity [15] was “Dose-dependent effect”. It also gave an IC50 [16] of over 25 µM, a Cp [17] of 211 ng/mL and a Drug uptake [18] of 507 ng/g. For the same compound, the IC50 [19] was 148 nM, the Cp [20] was 2 ng/mL and the IC50 [21] was 22.4 nM. It also gave a Drug uptake [22] of 113 ng/g, an IC50 [23] of 5.21 µM and a Drug uptake [24] of 1531 ng/g. It also gave an Activity [25] of 26%, a Cp [26] of 69 ng/mL and a Drug uptake [27] of 34 ng/g.

`CN1C[C@H]2CCCC[C@@]2(c2ccc(Cl)c(Cl)c2)C1` (single isomer, unassigned) showed a Cp [28] of 417 ng/mL, an IC50 [1] of over 25 µM and a half-life at 3 µM [2] of 45 min. It also gave an Activity [5] of 16%, an IC50 [6] of 6.5 µM and an IC50 [7] of 9.77 nM. It also gave a Drug uptake [29] of 6193 ng/g, an IC50 [9] of 11.9 µM and a Cp [10] of 50 ng/mL. It also gave an Activity [11] of 13%, a Kp [12] of 5 and a Cp [13] of 181 ng/mL. The Drug uptake [30] was 440 ng/g, the half-life at 3 µM [14] was 125 min and the Activity [15] was “Dose-dependent effect”. The Activity [31] was “Non-toxic”, the IC50 [16] was over 25 µM and the Drug uptake [18] was 4203 ng/g. It also gave an IC50 [19] of 55 nM, a Cp [20] of 14 ng/mL and an IC50 [21] of 56.2 nM. It also gave a Cp [32] of 114 ng/mL, a Drug uptake [22] of 1054 ng/g and an IC50 [23] of 1.1 µM. The Drug uptake [33] was 1878 ng/g, the Activity [25] was 28% and the Cp [34] was 1228 ng/mL. For the same compound, the Drug uptake [27] was 294 ng/g and the IC50 [35] was 4.14 µM.

For `Clc1ccc([C@@]23CCC[C@@H]2CNC3)cc1Cl`, the Activity [15] was “Dose-dependent effect”.
